ChEMBL document CHEMBL1153046, “Synthesis and antitumor activity of substituted triazolo[4,3-a]pyrimidin-6-sulfonamide with an incorporated thiazolidinone moiety” (2009)

Each compound was assayed on NCI-H23 (assay: Growth inhibition of human NCI-H23 cells after 48 hrs by sulforhodamine B assay). Settings: NCI-H23, 48 h.
Format: functional
How it was run: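 NCI 60-cell-line panel. Cells are grown in RPMI1640 with 5% fetal calf serum and 2 mM L-glutamine, seeded at a density set by growth characteristics, and preincubated 24 h. Compound is tested at a minimum of five concentrations at 10-fold dilution, with 48 h continuous exposure. Viability is read by sulforhodamine B protein assay. GI50, TGI and LC50 come from dose-response curves.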
`COc1ccc(/C=N/c2nc3[nH]nc(C)n3c(=O)c2S(=O)(=O)NN2C(=O)C(CN3CCN(C)CC3)SC2c2cccs2)cc1` (stereo not drawn) was tested, and the GI50 was 1.16 µM and the TGI was 9.11 µM. `COc1ccc(/C=N/c2nc3[nH]nc(C)n3c(=O)c2S(=O)(=O)NN2C(=O)C(CN3CCOCC3)SC2c2cccs2)cc1` (stereo not drawn) showed a GI50 of 44.5 µM and a TGI greater than 100 µM. With `COc1ccc(/C=N/c2nc3[nH]nc(C)n3c(=O)c2S(=O)(=O)NN2C(=O)C(CN3CCOCC3)SC2c2ccc(OC)cc2)cc1` (stereo not drawn) the GI50 was 87.8 µM and the TGI was greater than 100 µM. Work on `COc1ccc(/C=N/c2nc3[nH]nc(C)n3c(=O)c2S(=O)(=O)NN2C(=O)C(CN3CCN(C)CC3)SC2c2ccc(OC)cc2)cc1` (stereo not drawn) yielded a GI50 of 20.5 µM and a TGI of 48.1 µM.
